Activity calls are given as the source filed them. No cut-off for these calls is given here.
Tests used:
[1] = Selectivity index, ratio of CC50 for dog MDCK cells to IC50 for Influenza A virus (A/California/07/09(H1N1)) pdm09 infected in MDCK cells; format: toxicity, cell-based; settings: read-out: Ratio CC50/IC50
[2] = Cytotoxicity against dog MDCK cells assessed as reduction in cell viability by MTT assay; format: cell-based, Canis lupus familiaris
[3] = Antiviral activity against Influenza A virus (A/California/07/09(H1N1))pdm09 infected in MDCK cells assessed as reduction in viral replication preincubated with compound for 1 hr followed by viral infection and measured after viral cultivation for 48 hrs by hemagglutination test; format: functional, cell-based, Influenza A virus (A/California/07/2009(H1N1))
[4] = test system: Influenza A virus (A/California/07/2009(H1N1)); assay: Anti-membranotropic activity against Influenza A virus (A/California/07/09(H1N1))pdm09 hemagglutinin assessed as inhibition of HA-driven chicken erythrocytes membrane fusion incubated for 30 mins by fusogenic activity assay
In short: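 Compound mixed with virus and held 30 min at room temperature, then combined with 0.75% chicken erythrocytes at +4 °C. Fusion was triggered with MES buffer at pH 5.0. After erythrocytes sedimented, haemoglobin released by membrane lysis was read as optical density at 405 nm.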

MDCK = assay: Antiviral activity against Influenza A virus (A/California/07/09(H1N1))pdm09 infected in MDCK cells assessed as suppression of viral replication at early stage of viral cycle after 2 hpi by time of addition assay; format: functional, cell-based; settings: Influenza A virus (A/California/07/2009(H1N1)), time 2.0 hrs
In short: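 Time-of-addition study in MDCK cells. Compound added at set times relative to infection (time 0 = moment of infection). Read-out was the infectious activity of viral progeny, assayed in MDCK cells.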

[5] = test system: Influenza A virus (A/California/07/2009(H1N1)); assay: Inhibition of Influenza A virus (A/California/07/09(H1N1))pdm09 hemagglutinin receptor binding activity

Compound | selectivity ratio [1] | CC50 [2] [µM] | IC50 [3] [µM] | inhibition [4] | Activity (MDCK) | inhibition [5]
NC(=O)c1ncn([C@@H]2O[C@H](CO)[C@@H](O)[C@H]2O)n1 [RIBAVIRIN] | 48 | > 2130 | 44 |  |  | 
Nc1cc(C(F)(F)F)cc2sc(=O)sc12 | 11 | 212 | 19 |  |  | 
O=C(CN1CCCCC1)Nc1cc(C(F)(F)F)cc2sc(=O)sc12 | 29 | 532 | 18 | Dose-dependent effect | Active | inactive
O=C(CN1CCCC1)Nc1cc(C(F)(F)F)cc2sc(=O)sc12 | 4 | > 829 | 191 |  |  | 
CC(=O)Nc1cc(C(F)(F)F)cc2sc(=O)sc12 | 3 | 95 | 38 |  |  | 
O=C(CN1CCOCC1)Nc1cc(C(F)(F)F)cc2sc(=O)sc12 | 3 | 13 | 5 |  |  | 
O=C(CCN1CCOCC1)Nc1cc(C(F)(F)F)cc2sc(=O)sc12 | 11 | 104 | 9 |  |  | 
O=C(CCN1CCCCC1)Nc1cc(C(F)(F)F)cc2sc(=O)sc12 | 1 | 34 | > 28.2 |  |  | 
O=C(Nc1cc(C(F)(F)F)cc2sc(=O)sc12)C(F)(F)F | 12 | 2.2 | 0.2 |  |  | 
CC(N)C12CC3CC(CC(C3)C1)C2 (stereo not given) [RIMANTADINE] | 9 |  | 41 |  |  | 
O=C(CCN1CCCC1)Nc1cc(C(F)(F)F)cc2sc(=O)sc12 | 12 | 75 | 6 |  |  | 

From ChEMBL document CHEMBL4699606, “New type of anti-influenza agents based on benzo[d][1,3]dithiol core” (Bioorg Med Chem Lett, 2020)
